Data set [1] addresses T1, 11-beta-hydroxysteroid dehydrogenase 1 (Mus musculus, UniProt P50172). Kind of data set: Inhibition of mouse 11beta-HSD1 expressed in CHO cells […] incubated for 30 mins prior to substrate addition measured after 120 mins by chemiluminescence assay in presence of 10% human serum. It counts as cell-based. Put shortly:
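Cell-based assay with 10% (v/v) human serum in the culture medium. Run in duplicate, with 11-point 2-fold dilutions giving the IC50. Lower threshold was 10 nM.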

A short description of data set [2]: Half life in Beagle dog at 5 mg/kg, po. As to conditions: in vivo.
A short description of data set [3]: AUC in C57B6 mouse at 2 mg/kg, iv. It counts as ADME, organism-based. Further details: dose 2 mg/kg, route intravenous. As to conditions: plasma. Put shortly: (§1)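 Male C57B6 mice. IV dose of 2 mg/kg in 50% DMSO/50% PEG200. Oral dose of 10 mg/kg in 2% Tween/0.5% methyl cellulose in water. Values are PK parameters from the iv and po arms.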
Data set [4] in a line: AUC in Beagle dog at 2 mg/kg, iv. It counts as ADME, organism-based, Canis lupus familiaris. The arrangement: dose 2 mg/kg, route intravenous. Particulars: plasma. The method, boiled down:
(§2)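 Male dogs were given 2 mg/kg intravenously in 50% DMSO/50% PEG200.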

The species named for data set [5] is Mus musculus. The data set can be described thus: Antidiabetic activity in C57B6 DIO mouse assessed as reduction in fasting insulin level at 0.3 mg/g of food after 31 days by HPLC analysis relative to untreated control. It counts as functional. Further details: scale not given: the % may be the effect or the level left. The method, boiled down: (§3)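 Male C57B6 mice, 5.5–7 months old, kept on a 35.5% fat diet for 4 months. Compound was mixed into food at 0.3 mg drug/g food for 31 days. Controls received diet 12492. Glucose and insulin were measured fed and fasting.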

The species named for data set [6] is Mus musculus. The data set can be described thus: Antidiabetic activity in C57B6 DIO mouse assessed as reduction in fasting glucose level at 0.3 mg/g of food after 31 days by HPLC analysis relative to untreated control. It counts as functional. The arrangement: scale not given: the % may be the effect or the level left. Put shortly:
as §3

Data set [7] in a line: AUC in Sprague-Dawley rat at 2 mg/kg, iv. It counts as ADME, organism-based. The arrangement: dose 2 mg/kg, route intravenous. As to conditions: plasma. The method, boiled down:
(§4)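 SD rats received 2 mg/kg iv in 50% DMSO/50% PEG200, or 10 mg/kg po in 2% Tween/0.5% methyl cellulose in water. PK parameters come from each route.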

For data set [8], the target named is Voltage-gated inwardly rectifying potassium channel KCNH2 (Homo sapiens, UniProt Q12809). The data set can be described thus: Activity at human ERG at 33 uM.
The species named for data set [9] is Mus musculus. The data set can be described thus: Toxicity in C57B6 DIO mouse assessed as body weight change at 0.3 mg/g of food after 31 days relative to untreated control. It counts as organism-based. Particulars: in vivo, po, 744 h.
In data set [10] the target is T1, 11-beta-hydroxysteroid dehydrogenase 1. Kind of data set: Inhibition of mouse 11beta-HSD1 expressed in CHO cells […] incubated for 30 mins prior to substrate addition measured after 120 mins by chemiluminescence assay. It counts as cell-based. Put shortly: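 Cell-based assay run in duplicate. Compounds were tested as 11-point 2-fold dilutions, and IC50 was derived. Lower assay threshold was 10 nM.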

A short description of data set [11]: Tmax in C57B6 mouse at 10 mg/kg, po. As to conditions: in vivo. The arrangement: dose 10 mg/kg, route oral. It counts as ADME, organism-based. The method, boiled down: as §1
Data set [12] can be described thus: Half life in human liver microsomes. It counts as ADME, Microsome.
Data set [13] is described as follows: Half life in C57B6 mouse at 10 mg/kg, po. It counts as ADME, organism-based. As to conditions: in vivo. The arrangement: dose 10 mg/kg, route oral. Put shortly: as §1
Data set [14] is described as follows: AUC in C57B6 mouse at 10 mg/kg, po. It counts as ADME, organism-based. The arrangement: dose 10 mg/kg, route oral. As to conditions: plasma. Put shortly: as §1
The nature of data set [15]: Volume of distribution at steady state in C57B6 mouse at 2 mg/kg, iv. It counts as ADME, organism-based. The arrangement: dose 2 mg/kg, route intravenous. As to conditions: in vivo, read-out: Vdss. The method, boiled down: as §1
Data set [16] can be described thus: Half life in Sprague-Dawley rat at 10 mg/kg, po. Particulars: in vivo. The arrangement: dose 10 mg/kg, route oral. It counts as ADME, organism-based. The method, boiled down:
as §4

The target of data set [17] is T2, 11-beta-hydroxysteroid dehydrogenase type 2 (Homo sapiens, UniProt P80365).
T2 sequence (P80365 whole entry): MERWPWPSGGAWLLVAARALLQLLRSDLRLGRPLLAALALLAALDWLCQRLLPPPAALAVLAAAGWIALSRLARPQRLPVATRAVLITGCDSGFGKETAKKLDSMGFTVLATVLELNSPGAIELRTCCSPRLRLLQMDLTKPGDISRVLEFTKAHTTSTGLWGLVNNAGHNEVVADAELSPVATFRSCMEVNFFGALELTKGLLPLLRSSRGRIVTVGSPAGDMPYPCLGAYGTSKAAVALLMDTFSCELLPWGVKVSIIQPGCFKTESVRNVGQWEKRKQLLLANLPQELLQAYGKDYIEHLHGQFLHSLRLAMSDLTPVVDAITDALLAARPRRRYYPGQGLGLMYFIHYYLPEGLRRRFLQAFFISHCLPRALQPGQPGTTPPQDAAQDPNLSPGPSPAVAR
The data set can be described thus: Inhibition of human 11beta-HSD2 expressed in CHO cells using […] as substrate incubated for 30 mins prior to substrate addition measured after 120 mins by scintillation counting analysis. It counts as cell-based.

Data set [18] deals with 11-beta-hydroxysteroid dehydrogenase 1 (Homo sapiens, UniProt P28845). Kind of data set: Inhibition of human 11beta-HSD1 expressed in CHO cells using cortisone as substrate incubated for 30 mins prior to substrate addition measured after 120 mins by chemiluminescence assay.
The target of data set [19] is T3, Peroxisome proliferator-activated receptor gamma (Homo sapiens, UniProt P37231).
T3 sequence (P37231 whole entry): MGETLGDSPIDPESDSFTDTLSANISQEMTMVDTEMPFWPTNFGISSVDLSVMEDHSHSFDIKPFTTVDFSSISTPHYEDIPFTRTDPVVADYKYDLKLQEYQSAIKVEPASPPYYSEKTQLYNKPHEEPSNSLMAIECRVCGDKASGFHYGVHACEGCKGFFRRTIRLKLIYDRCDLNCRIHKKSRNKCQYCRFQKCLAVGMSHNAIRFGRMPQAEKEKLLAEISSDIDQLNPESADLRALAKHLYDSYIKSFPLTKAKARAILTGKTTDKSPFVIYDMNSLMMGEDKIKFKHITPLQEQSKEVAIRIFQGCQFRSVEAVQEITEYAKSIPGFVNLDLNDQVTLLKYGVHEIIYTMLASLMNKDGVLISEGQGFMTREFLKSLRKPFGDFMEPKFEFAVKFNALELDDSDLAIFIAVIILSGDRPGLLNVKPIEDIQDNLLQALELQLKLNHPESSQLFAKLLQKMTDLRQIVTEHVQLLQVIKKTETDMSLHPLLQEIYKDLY
Kind of data set: Inhibition of PPARgamma (unknown origin).

A further data set deals with Rattus norvegicus. Kind of data set: Toxicity in rat at 200 to 2000 mg/kg. It counts as organism-based. Further details: dose 200-2000 mg/kg. Particulars: in vivo. The method, boiled down:
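14-day safety assessment and metabolism study in rats at 200, 600 and 2000 mg/kg.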

The nature of data set [20]: Half life in Beagle dog at 2 mg/kg, iv. It counts as ADME, organism-based, Canis lupus familiaris. The arrangement: dose 2 mg/kg, route intravenous. Particulars: in vivo. Put shortly: as §2
The nature of data set [21]: Tmax in Beagle dog at 5 mg/kg, po. As to conditions: in vivo.
The nature of data set [22]: AUC in Beagle dog at 5 mg/kg, po. Particulars: plasma.
Data set [23] is described as follows: Volume of distribution at steady state in Beagle dog at 2 mg/kg, iv. It counts as ADME, organism-based, Canis lupus familiaris. Further details: dose 2 mg/kg, route intravenous. Particulars: in vivo, read-out: Vdss. The method, boiled down:
as §2

Results on 1 molecule are retold here after ChEMBL document CHEMBL2321820, “Discovery of HSD-621 as a Potential Agent for the Treatment of Type 2 Diabetes” (ACS Med Chem Lett, 2013).

pIC50: −log10 of the molar value. Some results are limits rather than exact numbers.

T1 sequence (P50172 whole entry): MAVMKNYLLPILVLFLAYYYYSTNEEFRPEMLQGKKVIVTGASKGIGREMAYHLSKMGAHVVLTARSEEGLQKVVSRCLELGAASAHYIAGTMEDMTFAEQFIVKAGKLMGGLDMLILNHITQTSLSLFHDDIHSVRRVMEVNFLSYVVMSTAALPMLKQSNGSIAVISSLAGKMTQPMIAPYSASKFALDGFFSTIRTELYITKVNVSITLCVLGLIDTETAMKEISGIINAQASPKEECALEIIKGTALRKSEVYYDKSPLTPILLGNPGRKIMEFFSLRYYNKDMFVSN
Voltage-gated inwardly rectifying potassium channel KCNH2, sequence (Q12809 whole entry): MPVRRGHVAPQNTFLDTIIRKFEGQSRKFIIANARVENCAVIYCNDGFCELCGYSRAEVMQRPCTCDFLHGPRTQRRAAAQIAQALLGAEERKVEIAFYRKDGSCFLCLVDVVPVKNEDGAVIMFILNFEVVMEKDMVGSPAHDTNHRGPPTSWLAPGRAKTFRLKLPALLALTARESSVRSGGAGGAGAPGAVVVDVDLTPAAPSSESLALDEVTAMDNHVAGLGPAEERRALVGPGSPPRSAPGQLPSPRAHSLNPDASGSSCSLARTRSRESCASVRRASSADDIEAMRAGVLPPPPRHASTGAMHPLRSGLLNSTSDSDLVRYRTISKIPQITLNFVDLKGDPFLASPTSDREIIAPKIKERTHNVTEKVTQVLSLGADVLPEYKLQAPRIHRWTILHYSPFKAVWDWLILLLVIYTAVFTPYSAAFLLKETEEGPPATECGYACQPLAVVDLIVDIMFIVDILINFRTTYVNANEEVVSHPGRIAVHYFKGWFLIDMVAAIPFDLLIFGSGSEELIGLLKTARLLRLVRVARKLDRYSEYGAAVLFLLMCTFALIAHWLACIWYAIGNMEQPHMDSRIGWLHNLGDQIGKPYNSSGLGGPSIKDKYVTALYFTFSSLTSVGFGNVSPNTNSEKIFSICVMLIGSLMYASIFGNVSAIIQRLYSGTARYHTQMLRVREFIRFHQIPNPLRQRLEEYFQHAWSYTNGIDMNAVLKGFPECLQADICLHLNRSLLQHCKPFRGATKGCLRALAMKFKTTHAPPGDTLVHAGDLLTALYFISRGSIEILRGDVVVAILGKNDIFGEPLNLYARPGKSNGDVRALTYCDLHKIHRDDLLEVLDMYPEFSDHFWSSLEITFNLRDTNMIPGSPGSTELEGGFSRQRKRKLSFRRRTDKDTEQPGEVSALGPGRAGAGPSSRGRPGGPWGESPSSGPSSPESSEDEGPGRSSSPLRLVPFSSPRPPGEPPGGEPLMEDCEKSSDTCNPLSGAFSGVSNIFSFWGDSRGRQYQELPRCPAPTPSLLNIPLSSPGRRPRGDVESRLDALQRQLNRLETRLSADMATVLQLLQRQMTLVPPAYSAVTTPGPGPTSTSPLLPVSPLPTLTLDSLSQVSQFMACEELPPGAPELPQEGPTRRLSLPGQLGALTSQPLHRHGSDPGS
11-beta-hydroxysteroid dehydrogenase 1 (Homo sapiens, UniProt P28845), sequence (P28845 whole entry): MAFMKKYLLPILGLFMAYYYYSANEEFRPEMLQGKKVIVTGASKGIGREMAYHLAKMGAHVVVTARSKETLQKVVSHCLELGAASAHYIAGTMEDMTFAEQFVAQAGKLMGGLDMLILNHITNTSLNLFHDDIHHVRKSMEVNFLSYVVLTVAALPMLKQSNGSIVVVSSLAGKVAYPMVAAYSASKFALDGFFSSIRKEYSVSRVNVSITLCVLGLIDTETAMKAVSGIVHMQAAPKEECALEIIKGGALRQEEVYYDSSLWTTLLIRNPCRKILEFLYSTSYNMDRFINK

Consider `C[C@@H]1CN(c2ccc(F)cc2C(F)(F)F)CCN1S(=O)(=O)c1ccc([C@@](O)(C(N)=O)C(F)(F)F)s1`, for which the negative-log IC50 (pIC50) was 8.00 in data set [1]; 8.00 in data set [10]; < 4.00 in data set [17]; 8.00 in data set [18]; < 4.00 in [19]. The half-life in [2] was 17.2 h; in data set [12] it was > 0.5 h; in data set [13] it was 4.8 h; in data set [16], 3.3 h; in data set [20], 20.3 h. Moreover, the AUC in data set [3] was found to be 3600 ng·h/mL; in data set [4] it was 32400 ng·h/mL; in [7], 4310 ng·h/mL; in data set [14], 11700 ng·h/mL; in data set [22], 43500 ng·h/mL. The Activity in the data set listed under Mus musculus [5] was 33%; in the data set filed under Mus musculus [6] it was 15%; in [8] it was “Not Active”; in the data set filed under Mus musculus [9], “Non-toxic”; in the data set on Rattus norvegicus, “Non-toxic”. The results for the Tmax in data set [11] and in [21] were 2 h and 2.8 h, respectively. In addition, the Vd came to 4.2 L/kg in [15] and 1.8 L/kg in [23].
